Reference: ChEMBL document CHEMBL3243987 (J Med Chem, 1979)
≈ marks a conversion by molar mass, not a printed value.

Columns and labels:
Lacticaseibacillus casei = experiment: Antimicrobial activity against folate-dependent Lactobacillus casei ATCC 7469 assessed as growth inhibition; assay type: functional, organism-based
CCRF-CEM = experiment: Antitumor activity against human CCRF-CEM assessed as growth inhibition; assay type: functional; conditions: read-out: ID50 (the source's name)
Dihydrofolate reductase = Dihydrofolate reductase (Lactobacillus casei, UniProt P00381); experiment: Inhibition of Lactobacillus casei ATCC 7469 dihydrofolate reductase; design: species or system Lacticaseibacillus casei
Thymidylate synthase = target: T1, Thymidylate synthase (Lactobacillus casei, UniProt P00469); experiment: Inhibition of Lactobacillus casei ATCC 7469 thymidylate synthase; design: species or system Lacticaseibacillus casei
T1 sequence (P00469 whole entry): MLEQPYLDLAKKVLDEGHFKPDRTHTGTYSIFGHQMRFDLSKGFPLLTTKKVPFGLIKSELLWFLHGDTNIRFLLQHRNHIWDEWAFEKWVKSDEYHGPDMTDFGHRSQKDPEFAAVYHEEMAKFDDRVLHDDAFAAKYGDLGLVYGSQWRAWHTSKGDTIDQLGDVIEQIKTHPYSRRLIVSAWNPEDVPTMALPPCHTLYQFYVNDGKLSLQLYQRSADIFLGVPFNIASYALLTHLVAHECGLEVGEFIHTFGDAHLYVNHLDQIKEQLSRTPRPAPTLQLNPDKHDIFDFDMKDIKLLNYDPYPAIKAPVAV

L1210 [1] = experiment: Antitumor activity against mouse L1210 cells allografted in BDF/1 hybrid mouse assessed as increase in life span at 400 mg/kg, ip first dose treated 24 hrs after tumor implantation and on day 4 and 7; assay type: functional; conditions: route intraperitoneal
Procedure, shortened: (§1)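 Male BDF/1 hybrid mice were inoculated ip with 10⁵ L-1210 leukemia cells and then given three doses (mg/kg × 3). The read-out was percent increase in life span (% ILS) compared with untreated control animals, reported at the optimal dose.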

L1210 [2] = experiment: Antitumor activity against mouse L1210 cells allografted in BDF/1 hybrid mouse assessed as increase in life span at 200 mg/kg, ip first dose treated 24 hrs after tumor implantation and on day 4 and 7; assay type: functional; conditions: route intraperitoneal; procedure, shortened: as §1
L1210 [3] = experiment: Antitumor activity against mouse L1210 cells allografted in BDF/1 hybrid mouse assessed as increase in life span at 50 to 200 mg/kg, ip first dose treated 24 hrs after tumor implantation and on day 4 and 7; assay type: functional; conditions: dose mg/kg 50-200; route intraperitoneal; procedure, shortened: as §1
L1210 [4] = experiment: Antitumor activity against mouse L1210 cells allografted in BDF/1 hybrid mouse assessed as increase in life span at 30 mg/kg, ip first dose treated 24 hrs after tumor implantation and on day 4 and 7; assay type: functional; conditions: route intraperitoneal; procedure, shortened: as §1

Dihydrofolate reductase, sequence (P00381 whole entry): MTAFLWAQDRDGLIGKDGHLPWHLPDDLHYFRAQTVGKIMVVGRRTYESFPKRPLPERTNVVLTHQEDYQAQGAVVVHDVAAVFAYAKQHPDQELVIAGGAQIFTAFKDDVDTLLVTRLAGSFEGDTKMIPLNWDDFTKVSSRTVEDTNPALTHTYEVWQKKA

| SMILES | IC50 (Lacticaseibacillus casei) [mg/L] | IC50 (CCRF-CEM) [mg/L] | IC50 (Dihydrofolate reductase) [µM] | IC50 (Thymidylate synthase) [µM] | ILS at 400 mg/kg (L1210 [1]) [%] | ILS at 200 mg/kg (L1210 [2]) [%] | ILS (L1210 [3]) [%] | ILS at 30 mg/kg (L1210 [4]) [%] |
| --- | --- | --- | --- | --- | --- | --- | --- | --- |
| COC(=O)C[C@H](NC(=O)Nc1ccc(N(C)Cc2cnc3nc(N)nc(N)c3n2)cc1)C(=O)OC | 0.006 (≈ 0.0124 µM) | 3.9 (≈ 8.07 µM) | 0.6 |  |  |  |  |  |
| COC(=O)CC[C@H](NC(=O)Nc1ccc(N(C)Cc2cnc3nc(N)nc(N)c3n2)cc1)C(=O)OC | 0.006 (≈ 0.0121 µM) | 3.5 (≈ 7.03 µM) | 0.3 |  |  |  |  |  |
| CN(Cc1cnc2nc(N)nc(N)c2n1)c1ccc(NC(=O)NC(CC(=O)O)C(=O)O)cc1 (racemic) | 0.15 (≈ 0.329 µM) | 3.2 (≈ 7.03 µM) | 0.05 | 190 | 22 |  |  |  |
| CN(Cc1cnc2nc(N)nc(N)c2n1)c1ccc(NC(=O)NC(CCC(=O)O)C(=O)O)cc1 (racemic) | 0.008 (≈ 0.017 µM) | 0.4 (≈ 0.852 µM) | 0.08 | 250 |  | 55 |  |  |
| COC(=O)CCC1NC(=O)N(c2ccc(N(C)Cc3cnc4nc(N)nc(N)c4n3)cc2)C1=O (racemic) | 0.104 (≈ 0.223 µM) | 6.7 (≈ 14.4 µM) | 4 |  |  |  | 0 |  |
| CN(Cc1cnc2nc(N)nc(N)c2n1)c1ccc(C(=O)N[C@@H](CCC(=O)O)C(=O)O)cc1 [METHOTREXATE] |  | 0.02 (≈ 0.044 µM) |  |  |  |  |  | 88 |
